High-throughput results from PubChem BioAssay.
The sample as a whole holds a higher share of hits than the screen did.
ABCB1 inh – inhibitors of human ABCB1 transporter, ABCG2 counter-screen | CCRF-Adr cells, JC-1 efflux, flow cytometry | inhibition, % at 6.6 µM | 190,000 compounds, 0.067% hits; in the data active = inhibition above about 40%;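 also: higher value means more JC-1 retained so stronger ABCB1 efflux block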
ABCG2 inh – human ABCG2 inhibition, ABCB1 as counter-screen | inhibition, % at 6.6 µM | IgMXP3 cells, JC-1 efflux, flow cytometry | Q9UNQ0 | 190,000 compounds, 0.1% hits;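 active = inhibition above 80%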
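Test system: IgMXP3 (ABCG2) plus far-red-tagged CCRF-Adr (ABCB1) cells. Reagent: JC-1 dye as substrate. Timing: 10 min exposure at 25 °C with rotation, no wash. Measured by: flow cytometric JC-1 green MFI at 530 nm. Read-out: percent efflux inhibition, scaled nicardipine 100% to DMSO 0%. Control set: nicardipine and DMSO wells.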
GSH fluor – compound fluoresces at 488/530 nm on GSH beads. GSH beads flow cytometry, compound fluorescence 488/530 nm; active compounds read high. fluorescence (KMESF) at 10 µM. 190,000 compounds, 0.25% hits; in the data active = fluorescence above about 89;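 also: glutathione beads carrying GST-tagged Bcl family fusion proteins plus one bare bead set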
L major viab – Leishmania major promastigote growth inhibition | Leishmania major promastigotes, resazurin fluorescence viability | inhibition, % at 10 µM | 200,000 compounds, 9% hits;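 also: promastigotes grown with compound for 44 hours at 28 °C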
PKD1 inh – inhibitors of human PKD1 kinase. Q15139. PKD1 kinase fluorescence polarization assay. inhibition, % (test concentration not listed). 200,000 compounds, 0.056% hits. AID 797
Avidin fluor – avidin bead compound fluorescence profile | 220,000 compounds, 0.38% hits | Avidin beads, compound fluorescence 488/530 nm, flow cytometry; active compounds read high | fluorescence (KMESF) at 10 µM; in the data active = fluorescence above about 47
Large screens that a line does not name were inactive. Rule as the data show it, unless noted: active = inhibition above about 50%; inactive = the rest.

Cc1cc(NC(=O)c2cncc(Br)c2)n(-c2ccccn2)n1	none
COc1ccc(C2CC(C)=C(C#N)S(=O)(=O)C2C#N)cc1 (centres undefined)	none (no result: ABCB1 inh, ABCG2 inh, GSH fluor, L major viab, PKD1 inh)
COc1ccccc1C(=O)N/C(=C/c1cccc([N+](=O)[O-])c1)C(=O)Nc1cccc(C(=O)O)c1	none
COc1ccccc1N1CCN(c2ncc(C(=O)N3CCN(c4cccc(Cl)c4)CC3)c3ccccc23)CC1	L major viab 62
COc1cc(/C=C/c2c([N+](=O)[O-])c(=O)n(C)c(=O)n2C)cc(OC)c1OC	L major viab 79
Fc1ccc(C(c2ccc(F)cc2)N2CCN(C/C=C/c3ccccc3)CC2)cc1	L major viab 53
O=C(O)c1cc2ccccc2n1-c1ccccc1	none
Cc1ccc(S(=O)(=O)N(CC(=O)N2CCN(c3ccc(F)cc3)CC2)C2CCCCC2)cc1	L major viab 59
COc1ccc(-c2csc(N(Cc3ccco3)C(=O)c3cccs3)n2)cc1	none (no result: ABCB1 inh, ABCG2 inh, GSH fluor, L major viab, PKD1 inh)
COc1cc(/C=N/Nc2nc3ccccc3[nH]2)ccc1O	L major viab 80
CN1/C(=C\C=C2/SC(=S)N(CC(=O)O)C2=O)C(C)(C)c2ccccc21	none
COc1ccc(CCN2CC(O)=C(c3nc(C)cs3)C2=N)cc1OC	none
O=[N+]([O-])c1ccc(Nc2nc(NCCO)nc(N3CCCC3)n2)cc1	none
Cc1ccc(N(C(=O)c2snc(C(N)=O)c2N)C(C(=O)NCCC(C)C)c2ccco2)cc1 (centres undefined)	L major viab 64.6
COc1ccccc1NC1=C(N2CCCCC2)C(=O)c2ccccc2C1=O	L major viab 100
COc1ccc(OCC(O)CN2CCN(Cc3ccc4c(c3)OCO4)CC2)cc1 (centres undefined)	L major viab 99
O=C(O[C@@H]1OC2COC(=O)c3cc(O)c(O)c(O)c3-c3c(cc(O)c(O)c3O)C(=O)O[C@@H]([C@H]1O)[C@@H]2O)c1cc(O)c(O)c(O)c1	none
CCc1ccc(CNCc2cccnc2)cc1	L major viab 90.1
OC12CCCCC1C(c1ccc3c(c1)OCO3)N(Cc1ccc(F)cc1)CC2 (centres undefined)	none
Cc1ccc(S(=O)(=O)N2CCC(C(=O)NNS(=O)(=O)c3ccc(Cl)cc3)CC2)cc1	none
COC(=O)c1cnn(C(=O)c2cc(OC)ccc2Br)c1N	none
Cc1oc2c(CN3CCOCC3)c(O)ccc2c(=O)c1-c1ccc(Br)cc1	L major viab 98.6
CC(=O)N1CCC(N(C(=O)Nc2ccc(C)c(C)c2)C2CCCC2)CC1	Avidin fluor 47
O=C(/C=C/c1ccc(O)cc1)c1ccc(NC2=C(N3CCCCC3)C(=O)c3ccccc3C2=O)cc1	L major viab 99
Cc1ccc(N2CCN(/N=C/c3c(C)nn(-c4ccccc4)c3Cl)CC2)cc1	L major viab 89
CCN1CCN(CCCNC(=O)c2cc3c(=O)[nH]c4ccccc4c3s2)CC1	none
O=[N+]([O-])c1nn(-c2ccc3c(c2)OCCO3)n(O)c1=NCCCO	L major viab 72.1
COc1cc(/C=N/NC(=O)c2cccnc2)ccc1OCC(=O)Nc1c(C)cc(C)cc1C	L major viab 54.2
CCC1=C(OC(=O)N(CC)CC)N2C(=O)OC(=NCC3CC3)[C@]2(Cc2ccccc2)[C@H]2C1=CC[C@H]1C(=O)N(c3ccccc3)C(=O)[C@H]12	none (no result: ABCB1 inh, ABCG2 inh, GSH fluor, L major viab, PKD1 inh)
COc1ccccc1NC(=O)C1=C(C)Nc2nnnn2C1c1ccccc1OC (centres undefined)	none
CC(C)(C)C(=O)N1CCc2cc(-c3csc(N)n3)ccc21	L major viab 58.6
Cc1nc2ccccc2n1CCC(=O)Nc1cccc(F)c1	none
Cc1cc(C(=O)NCCCN2CC(C)CC(C)C2)n(-c2ccccc2)n1 (centres undefined)	none
COc1ccc(-c2csc(NC(=O)c3cccc(S(=O)(=O)N4CCN(C)CC4)c3)n2)cc1	L major viab 63.1
CCC1(C)Cc2nc3[nH]c(=S)n(-c4ccccc4C)c(=O)c3cc2CO1 (centres undefined)	none (no result: ABCB1 inh, ABCG2 inh, GSH fluor, L major viab, PKD1 inh)
CCc1ccc(C2=NN(S(C)(=O)=O)C(c3cccs3)C2)cc1 (centres undefined)	L major viab 67
COc1ccc(CN2CCN(c3ccccn3)CC2)c(OC)c1	none
Cc1nn(-c2ccccc2)c(C)c1/C=N/Nc1nc2ccccc2[nH]1	L major viab 100
Cc1ccc(-c2csc(NC(=O)CSc3nnc4c(n3)[nH]c3ccccc34)n2)cc1	none
Cc1ccc(-n2c(NN)nc3ccccc3c2=O)c(C)c1	none
Cc1cc(C(F)(F)F)n(-c2ccc(N)cc2)n1	none
O=C1CC(C(=O)Nc2ccc(Cl)cc2[N+](=O)[O-])C2(CCCCC2)O1 (centres undefined)	none
CC(=O)OCCCNc1cc(SCc2ccco2)c2nonc2c1[N+](=O)[O-]	L major viab 50.6
O=C(c1ccc(F)cc1)N(NC(=O)C(O)(c1ccccc1)c1ccccc1)c1ccccc1	L major viab 66 (no result: ABCB1 inh)
CCCC(=O)NC(c1ccc(OC)c(OC)c1)c1c(O)ccc2ccccc12 (centres undefined)	L major viab 99.7
Cc1ccc(OCCCn2ccnc2)cc1C	L major viab 100
COc1ccc(-n2cc3c(-c4cccc(Br)c4)nnc(C)c3n2)cc1	L major viab 59
CCCCNC(=S)N(C)/N=C/c1sc(N2CCCCC2)nc1-c1cccs1	L major viab 96
CCC(=O)Nc1ccc(S(=O)(=O)Nc2cccc(C)c2)cc1OC	none
O=C(NCCc1cccc(F)c1)/C(=C/c1cccnc1)NC(=O)c1ccccc1	none
CCCN(CCC)S(=O)(=O)c1ccc(Cl)c([N+](=O)[O-])c1	none
O=C1CC(c2ccccc2F)c2c(c3ccccc3[nH]c2=O)O1 (centres undefined)	none (no result: ABCB1 inh, ABCG2 inh, GSH fluor, L major viab, PKD1 inh)
Cc1ccc(C(=O)OCn2ncc(Cl)c(Cl)c2=O)cc1	L major viab 100.6
O=[N+]([O-])c1cc(O)c2ncccc2c1	L major viab 100.1
CC(C)=CCN1CCN(Cc2cccnc2)CC1CCO (centres undefined)	none
O=C(O)c1csc(-n2nc(-c3ccccc3)cc2C(F)(F)F)n1	none
CN(CC(=O)Nc1ccc(Cl)cc1)CC(=O)Nc1cc(Cl)ccc1C#N	none
CCc1ccccc1N(CC(=O)NCc1ccco1)C(=O)c1snc(C(N)=O)c1N	L major viab 62.3
CCCN1CCN(C(=S)NCc2ccc(Cl)cc2)CC1	L major viab 81
CCOc1ccc2[nH]c3c(N4CCN(c5ccccn5)CC4)ncnc3c2c1	none
O=C(Nc1ccc(F)cc1)/C(=C1/CCCCCN1)[N+](=O)[O-]	none (no result: ABCB1 inh, ABCG2 inh, GSH fluor, L major viab, PKD1 inh)
Cc1n[nH]c(C)c1Cc1c(F)cccc1Cl	none (no result: ABCB1 inh, ABCG2 inh, GSH fluor, L major viab, PKD1 inh)
CC[n+]1c(/C=C(\C)OC)sc2ccccc21	none
COc1ccc2cnn(CCOc3cc(C)ccc3C(C)C)c(=O)c2c1OC	L major viab 95.3
Nc1ncnc(Nc2cc(Cl)cc(Cl)c2)c1[N+](=O)[O-]	L major viab 54.8
Cc1cc(Cl)c(S(=O)(=O)Nc2ccc3c(c2)OCO3)cc1OCC(N)=O	none
COc1ccc(/C=N/Nc2cc(N(C)C)nc(N(C)C)n2)cc1	L major viab 97.9
